A selection: hits, their analogues and other compounds. The true share with any hit is near 1.8%.
GalR3 antagonist = GalR3 antagonists in HEK293 cells, primary screen, cell-based, fluorescence readout; Galanin receptor type 3 (Homo sapiens), O60755; HEK293 GalR3-CNG cAMP membrane potential fluorescence; galR3 body fused to GalR1 C-terminus; inhibition, % at 3 µM; 360,000 tested, 0.44% active; AID 651719, 2012;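 active means inhibition above the screen-wide average plus 3 SD, cut at about 13% in these data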;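 further: forskolin and galanin both at EC90 stimulate the cells; cAMP rise reported by CNG channel membrane potential dye signal; 0% = forskolin plus galanin with DMSO and 100% = forskolin alone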
Target sequence (O60755 1-299 limits assumed): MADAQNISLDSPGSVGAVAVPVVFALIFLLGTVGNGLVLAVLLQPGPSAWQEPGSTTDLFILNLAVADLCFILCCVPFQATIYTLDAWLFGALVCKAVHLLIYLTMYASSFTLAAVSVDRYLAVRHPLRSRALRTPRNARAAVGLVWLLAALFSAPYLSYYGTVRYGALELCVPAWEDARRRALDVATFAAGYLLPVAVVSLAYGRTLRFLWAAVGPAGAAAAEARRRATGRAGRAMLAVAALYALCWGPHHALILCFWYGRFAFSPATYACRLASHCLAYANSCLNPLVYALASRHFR
Gli-Sufu antag = Gli-Sufu pathway antagonists, primary screen, luciferase luminescence, Sufu-KO-LIGHT cells, uHTS | Sufu-KO-LIGHT fibroblasts, Gli luciferase reporter luminescence | inhibition, % at 5 µM | 340,000 tested, 0.74% active | AID 588413, 2011;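 active means inhibition above about 55%, limit read from the data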;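 further: 0% = DMSO-treated cells and 100% = wells with medium but no cells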
Jurkat NFkB inh = inhibitors of induced NF-kB luciferase reporter, primary screen, TCR NF-kB activation inhibitor project, cell-based, luminescence, uHTS; 330,000 tested, 0.53% active; inhibition, % at 4 µM; Jurkat, PMA/ionomycin-induced NF-kB luciferase reporter; in the data active means inhibition above about 50%
697 NFkB inh = inhibitors of PMA/ionomycin-induced NF-kB reporter, 697 cells, primary screen, B-cell NF-kB inhibitor project, cell-based, luminescence, uHTS; 697 B-cell NF-kB luciferase reporter, 16 h; inhibition, % at 4 µM; 330,000 tested, 0.33% active; in the data active means inhibition above about 35%
NR2E3 ag-1 = inhibitors of NR2E3-RetCOR corepressor binding, primary screen, NR2E3 agonist project, biochemical, TR-FRET, GST-NR2E3, biotin-RetCOR; AID 2300, 2010; 320,000 tested, 0.12% active; inhibition of corepressor binding, % at 4.78 µM; 1536-well; Photoreceptor-specific nuclear receptor (Homo sapiens), Q9Y5X4;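 active means percent inhibition above the cutoff of mean plus 3 SD of all tested compounds, set per screening campaign, cut at about 20% in these data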;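 further: 0% = DMSO wells and 100% = biotin wells as full block of FRET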
Target sequence (Q9Y5X4 whole entry, looked up): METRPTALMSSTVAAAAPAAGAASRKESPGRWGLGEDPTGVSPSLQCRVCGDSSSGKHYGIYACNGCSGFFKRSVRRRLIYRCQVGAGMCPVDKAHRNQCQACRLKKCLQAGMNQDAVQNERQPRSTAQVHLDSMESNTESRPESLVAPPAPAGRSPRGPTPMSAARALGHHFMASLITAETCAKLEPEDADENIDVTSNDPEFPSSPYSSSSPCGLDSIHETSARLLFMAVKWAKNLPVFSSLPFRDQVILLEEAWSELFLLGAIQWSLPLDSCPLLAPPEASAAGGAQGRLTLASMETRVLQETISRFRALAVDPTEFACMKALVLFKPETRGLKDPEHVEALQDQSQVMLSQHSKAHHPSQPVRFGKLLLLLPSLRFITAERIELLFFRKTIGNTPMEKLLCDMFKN
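Test system – NR2E3–RetCOR corepressor complex · Quantity – NR2E3 fusion 1.35 nM · Buffer or medium – Tris pH 7.5 · Incubation – Compound–protein incubation for 5 h at 4 °C · Technique – TR-FRET, Eu(K)-anti-GST donor, streptavidin-D2 acceptor, ex 340, em 617/671 nm · Evaluation – percent inhibition of 671/617 nm emission ratio versus biotin and DMSO controls · Plate – 1536-well format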
NR2E3 ag-2 = NR2E3 agonists in two-hybrid cells, primary screen, cell-based, luminescence, CHO-S, Gal4-NCOR/VP16-NR2E3. Photoreceptor-specific nuclear receptor (Homo sapiens), Q9Y5X4. luciferase. inhibition of corepressor binding, % at 3.98 µM. 360,000 tested, 0.35% active. AID 602229, 2012;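 active means inhibition above the mean of all tested compounds plus 3 SD, cut at about 70% in these data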;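 further: 0% = DMSO with NR2E3 transfected cells and 100% = cells lacking NR2E3 construct; higher means lower luciferase signal from less NR2E3 corepressor binding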
Jurkat NFkB conf = PMA/ionomycin-induced NF-kB reporter inhibitors, Jurkat retest, confirmation, T-cell NF-kB inhibitor project, cell-based, luminescence, single concentration | shares compounds with Jurkat NFkB inh | Jurkat NF-kB luciferase, 16 h | inhibition, % at 4 µM | 2,700 tested, 27% active | AID 435020, 2010;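 active means inhibition reaching about 45% at 4 µM in either replicate, limit read from the data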;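 further: plate controls were PMA/ionomycin stimulated DMSO wells for no effect and unstimulated DMSO wells for full effect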
697 NFkB conf = PMA/ionomycin-induced NF-kB reporter inhibitors, 697 retest, confirmation, B-cell NF-kB inhibitor project, cell-based, luminescence, single concentration. inhibition, % at 4 µM. 697 B-cell NF-kB luciferase, 16 h. AID 449746, 2010. 2,000 tested, 35% active. shares compounds with 697 NFkB inh; in the data active means inhibition mostly above about 28%, no sharp cut-off; inactive means mostly below about 22%
Starred values were filed as active, the others as inactive; i = inactive; . = not tested or not shown.

SMILES	GalR3 antagonist	Gli-Sufu antag	Jurkat NFkB inh	697 NFkB inh	NR2E3 ag-1	NR2E3 ag-2	Jurkat NFkB conf	697 NFkB conf
CCNC(=S)N1CCN(c2ccccn2)CC1	-5.4	8.9	13.7	11.7	-2.5	-13.9	.	.
O=C(NCc1ccccc1)[C@@H]1CCCN1C(=O)[C@H]1CCCN1C(=O)c1ccc(Cl)c(Cl)c1	-6.0	.	.	.	.	.	.	.
O=[N+]([O-])c1ccc(Sc2ccccn2)nc1	-0.2	3.2	2.1	9.5	-1.1	14.2	.	.
C/C(N)=C(/C#N)C(=O)CSc1nnc(-c2ccc3c(c2)OCO3)o1	0.1	-90.1	-158.3	-392.3	2.8	-85.6	-96.8	-290.7
Cc1cc(OC(=O)c2ccccc2Br)c([N+](=O)[O-])c(=O)[nH]1	4.3	1.8	-3.6	1.8	0.5	-8.5	.	.
COc1ccccc1CNS(=O)(=O)c1c(C)[nH]c(C)c1C(=O)N1CCCC1	2.4	21.1	4.1	-6.0	-6.2	-13.0	.	.
Cc1nc(NC(=O)c2ccco2)sc1C(=O)O	-5.0	27.6	.	.	2.2	-6.3	.	.
Nc1ccc2ccc(N)cc2c1	-6.4	.	.	.	.	.	.	.
Cc1cc(/C=C2\Sc3ccccc3N2C)cc(C)[n+]1CC1CCCO1 (configuration not stated)	-5.3	88.3*	96.8*	36.0*	.	-3.3	40.8	-0.1
COC(=O)c1c(-c2ccc(SC)cc2)sc2ccc(OC)cc12	-1.8	-100.1	-153.3	-165.8	.	-84.6	-90.4	.
CCc1ccc2oc(-c3ccc(NC(C)=O)cc3)nc2c1	3.0	-129.9	-219.4	-308.6	-0.5	-171.7	-143.4	-333.9
COc1ccc(C(C)(C)C)cc1NC(=O)OC[C@@H]1CSCCS(=O)(=O)N1	-7.3	.	.	.	.	.	.	.
Cc1cc([N+](=O)[O-])nn1Cc1ccccc1F	-2.0	-26.0	97.3*	50.9*	0.8	15.3	62.0*	76.3*
CN(C)c1ccc(/C=N/N=C/c2ccccc2O)cc1	-1.8	-46.5	-161.3	-256.2	-2.1	-39.5	-30.0	-50.3
CNc1nc(-c2ccccn2)nnc1-c1ccccc1	-0.2	23.8	-7.7	1.6	-4.6	-22.5	.	.
COc1ccc2c(c1)[C@@H](NC(=O)c1ccncc1)[C@H](C)[C@H]2c1ccccc1	-8.3	.	.	.	.	.	.	.
O=C(Nc1nc2c(s1)CCCC2)C1COc2ccccc2O1 (configuration not stated)	0.8	-59.6	-187.7	-333.4	-0.9	-52.0	-77.3	-364.4
COc1ccc(-c2ccc3oc(-c4ccc(OC)cc4)c(-c4ccc(OC)cc4)c3c2)cc1	-6.5	8.9	3.4	-4.2	0.3	-2.7	.	.
CC1Cc2cc(-c3csc(NC(=O)Cc4cccs4)n3)ccc2N1S(C)(=O)=O (configuration not stated)	10.1	-10.1	57.1*	56.0*	-2.5	10.0	76.2*	23.8
Cc1ccc2nc(NC(=O)CCCC(=O)O)sc2c1	-6.5	33.2	54.7*	70.5*	-3.1	0.4	68.9*	76.0*
O=S(=O)(c1ccc(F)cc1)N1CCCc2nc(-c3ccccc3)ccc21	-5.3	.	.	.	.	.	.	.
CC(C)Cc1cc(C(C)(C)C)ccc1OC(=S)N(C)C	-4.9	-5.3	51.2*	40.1*	4.8	10.8	60.5*	33.3*
Cc1ccc2nc(NC(=O)c3cccs3)sc2c1	-9.3	-118.6	-138.1	-433.5	7.8	-111.2	.	-454.5
Cc1cc(C(=O)NC2CCCc3c2cnn3-c2ccc(C)c(C)c2)nc(C)n1 (configuration not stated)	-0.2	15.9	-3.4	-39.3	-0.3	19.7	.	.
O=C(COC(=O)c1ccc[nH]c1=O)Nc1ccc(N2CCCCC2)cc1	-2.5	53.6	51.0*	78.7*	.	33.7	69.7*	79.8*
SMILES	GalR3 antagonist	Gli-Sufu antag	Jurkat NFkB inh	697 NFkB inh	NR2E3 ag-1	NR2E3 ag-2	Jurkat NFkB conf	697 NFkB conf
Nc1ccccc1C#Cc1ccccc1	-5.9	-35.9	54.8*	-254.8	2.3	-74.5	-79.8	-76.0
O=C(CC(Nc1ccccc1Cl)C(=O)O)c1ccccc1 (configuration not stated)	-2.1	21.8	-255.8	-269.3	3.4	-41.4	16.6	-52.0
CC(C)c1ccc(Nc2nc(Cl)nc(NCCO)n2)cc1	-10.5	-7.6	-8.9	-19.8	1.2	-48.3	.	.
FC(F)(F)c1nnc2c(Sc3ccccc3)nc3ccc(Cl)cc3n12	-4.8	18.9	84.7*	67.5*	-2.5	0.3	-16.9	13.9
CCOc1ccc2nc(-c3ccccc3)[nH]c2c1	-3.1	-102.7	-36.1	-298.1	2.0	-273.7	.	-272.2
O=[N+]([O-])c1ccc2nc(-c3ccc(Cl)cc3)n(OCc3ccccc3)c2c1	-8.6	-56.9	-199.0	-240.5	-2.7	-154.0	-88.7	.
C[C@@H]1CN([C@H](C)CO)C(=O)CCCn2cc(nn2)CO[C@H]1CN(C)C(=O)Oc1ccccc1	-7.5	.	.	.	.	.	.	.
C/C(=N\Nc1nncc2ccccc12)c1ccc(O)cc1	-9.3	-48.0	-132.7	-297.8	-2.4	-132.6	.	-154.3
C[C@@H]1CCCCO[C@@H](CN(C)C(=O)Nc2ccc3c(c2)OCO3)[C@@H](C)CN([C@H](C)CO)C(=O)c2cc(NC(=O)Nc3ccc(C(F)(F)F)cc3)ccc2O1	-0.7	.	.	.	.	.	.	.
O=C(Cc1cccs1)Nc1nc2c(s1)CCCC2	-5.9	-62.4	-151.9	i	3.1	-73.6	-60.0	i
COc1ccc(C)c2sc(=NC(=O)c3ccc(C(C)=O)cc3)n(C)c12	-2.9	-61.0	-251.1	-358.8	-1.0	-86.0	-136.3	-154.6
CCOC(=O)C1=C(C(=O)OCC)C2N(Cc3ccc(C#N)cc3)c3ccccc3[C@@]23C[C@@H](C(=O)OC)N(S(=O)(=O)c2ccc(OC)cc2)C3=N1 (some centres not stated)	-0.6	.	.	.	.	.	.	.
Cc1cc(C(=O)CSc2n[nH]c(-c3ccccc3F)n2)c(C)n1Cc1cccs1	3.3	-5.9	3.5	14.8	-0.5	-19.7	.	.
CSc1nnc2c3ccccc3n(CCc3ccccc3)c2n1	-6.5	6.8	-74.9	i	2.4	-11.6	.	i

From PubChem
